KCNK9 block – blocks the human KCNK9 two-pore domain potassium channel. hit rate 1.2% among 310,000. HEK293 KCNK9, FluxOR thallium flux fluorescence; hits give low values. B-score at 10 µM. Q9NPC2;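 active means ratio B-score over 3 SD below the library mean, with starting fluorescence within 5 SD of its mean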;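 further: negative B-score means less thallium flux so channel inhibition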
Target sequence (Q9NPC2 whole entry, looked up, the tested form may be a part): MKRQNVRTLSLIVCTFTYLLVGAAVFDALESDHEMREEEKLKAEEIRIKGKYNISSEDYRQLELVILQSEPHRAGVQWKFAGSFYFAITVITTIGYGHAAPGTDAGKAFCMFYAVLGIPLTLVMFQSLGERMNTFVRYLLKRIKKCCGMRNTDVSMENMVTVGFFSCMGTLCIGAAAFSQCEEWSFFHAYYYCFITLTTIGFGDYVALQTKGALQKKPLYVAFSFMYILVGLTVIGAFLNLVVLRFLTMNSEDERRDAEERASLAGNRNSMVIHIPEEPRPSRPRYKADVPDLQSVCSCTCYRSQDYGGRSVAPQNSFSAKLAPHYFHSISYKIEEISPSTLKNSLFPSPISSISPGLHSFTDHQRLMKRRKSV
hERG protect – hERG (human) protection from proarrhythmic block; activation (rescue from dofetilide block), less the hit threshold, % at 10 µM; CHO-hERG, FluxOR thallium flux, dofetilide IC70 present; hit rate 0.51% among 310,000; Q12809;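 active means activation above the mean of controls blocked by dofetilide plus 5 SD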;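 further: thallium influx through hERG after potassium depolarization seen as dye fluorescence rise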
KCNQ1 inh – blocks the human KCNQ1 potassium channel; hit rate 1.3% among 310,000; B-score at 10 µM; P51787; CHO-K1 KCNQ1, FluxOR thallium flux fluorescence; hits give high values;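 active means compounds whose thallium flux B-score, printed positive for inhibition, exceeds three library SD while starting fluorescence stays within three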;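 further: channel opened by potassium depolarization with thallium stimulus after 20 min compound exposure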
KCNK3 block – human KCNK3 channel inhibition, primary screen; CHO-KCNK3 thallium flux, FluxOR fluorescence; hits give low values; B-score at 10 µM; hit rate 0.84% among 340,000; AID 602410;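 active means B-score under library mean minus 4 SD, starting fluorescence ratio at most library mean plus 5 SD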;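 further: more negative B-score means stronger inhibition of thallium flux through KCNK3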
KCNQ1 act – potentiates or activates the human KCNQ1 potassium channel; CHO-K1 KCNQ1, thallium flux FluxOR fluorescence; hits give high values; hit rate 0.35% among 310,000; B-score at 10 µM;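 active means fluorescence ratio B-score, a plate-corrected score, at least three library SD, with initial intensity B-score within 5 SD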
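Assay system: stable KCNQ1 CHO-K1 line; medium: assay buffer, equal DMSO in all wells; timing: 90 min dye loading and 20 min compound exposure, both at room temperature; technique: kinetic FluxOR thallium fluorescence, 10-s 1-Hz baseline, 110-s post-stimulus read; read-out basis: B score of baseline-normalized fluorescence ratio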
Numbers without * were called inactive; i = inactive; nt = no result given. This is a sample that favours compounds with a hit; in the whole collection about 3.1% have one here.

SMILES | KCNK9 block | hERG protect | KCNQ1 inh | KCNK3 block | KCNQ1 act
CC1CCC(C(C)C)C2=C1C(C#N)(C#N)C(C#N)(C#N)C(c1ccccc1)N2 (stereo not drawn) | i | -18 | 7* | i | i
O=C(NC(=S)Nc1ccc(N2CCOCC2)c(Cl)c1)C(c1ccccc1)c1ccccc1 | i | -6 | 6* | i | i
NC(=O)c1ccsc1NC(=O)CS(=O)(=O)c1ccc(F)cc1 | i | -6 | i | i | i
O=C(NC(Nc1nc2ccc([N+](=O)[O-])cc2s1)(C(F)(F)F)C(F)(F)F)c1cccnc1 | i | -17 | 12* | i | i
CC1CC(C)CN(C(=O)c2cccc(S(=O)(=O)Nc3cc(C(F)(F)F)ccc3Cl)c2)C1 (stereo not drawn) | i | -13 | 7* | i | i
CC1(c2nnc(-c3ccc(Cl)cc3)o2)CC(c2c(Cl)cccc2Cl)=NO1 (stereo not drawn) | -7.6* | -4 | i | i | i
C/C(=N\NC(=O)c1c(Br)c(C)nn1C)c1ccc(NC(=O)c2ccoc2C)cc1 | i | -5 | i | i | i
COc1ccc2c(c1)[nH]c1c(N3CCN(Cc4ccc5c(c4)OCO5)CC3)ncnc12 | i | -36 | 9* | i | i
O=C(CCN1Cc2ccccc2C1)c1ccc2c(c1)OCCO2 | i | -5 | i | i | 8*
CCNc1nc(SCC(=O)Nc2ccc(Cl)c(Cl)c2)nc(N2CCOCC2)n1 | i | -4 | i | i | i
CC(=O)Nc1ccc(C=NNc2ccc([N+](=O)[O-])cc2S(=O)(=O)Nc2ccccc2C(=O)O)cc1 | nt | nt | nt | i | nt
Cc1ccc(C(=O)N2CCOCC2)cc1S(=O)(=O)Nc1cccc(C)c1C | i | -7 | i | i | i
COc1ccccc1CCNC(=O)CNC(=O)Cc1cccc2ccccc12 | i | -8 | i | i | i
CCCCC(c1nnnn1CC1CCCO1)N1CCN(c2cccc(C)c2C)CC1 (stereo not drawn) | -7.5* | -11 | i | i | i
Cc1cccc(/C=N/NC(=O)c2cc(Br)ccc2O)n1 | i | 0 | i | i | 11*
C/C(=N\NC(=O)c1nn(C)c(C)c1Br)c1ccc(NC(=O)c2ccoc2C)cc1 | -7.9* | -5 | i | i | i
O=C1CSC(c2ccccn2)N1c1ccc(Cl)c(Cl)c1 (stereo not drawn) | -7.6* | -9 | i | i | i
CCCN1C(=O)c2cc(C(=O)O)ccc2C1O (stereo not drawn) | i | -6 | i | i | i
Cc1cc(=S)[nH]c2c(C)cccc12 | i | 5.0* | i | i | i
COc1ccccc1NC(=O)c1ccccc1NS(=O)(=O)c1cccs1 | i | -12 | 6* | i | i
COc1cccc(NC(=S)NCCN2CCOCC2)c1 | i | -12 | i | i | 12*
CCCn1c(=S)[nH]c2sc3c(c2c1=O)CCCC3 | i | 48* | i | i | 43*
Cc1c(C)n(Cc2ccc(F)cc2)c2ccc(C(=O)N3CCN(c4ccccn4)CC3)cc12 | i | -9 | 6* | i | i
O=C(CCN1C(=O)/C(=C/c2ccccc2F)SC1=S)NC1C=CS(=O)(=O)C1 (stereo not drawn) | i | -8 | i | i | i
COc1ccc(-c2cn3c(C)c(C(=O)N4CCCc5ccccc54)sc3n2)cc1 | i | -15 | 6* | i | i
SMILES | KCNK9 block | hERG protect | KCNQ1 inh | KCNK3 block | KCNQ1 act
C/C=C(/C)C(=O)O[C@@H]1c2c(ccc3ccc(=O)oc23)O[C@@H]1C(C)(C)OC(=O)/C(C)=C\C | -7.1* | -8 | i | i | i
O=C(NCCc1cccc(F)c1)/C(=C/c1cccnc1)NC(=O)c1ccccc1 | i | -10 | i | i | i
c1ccc(Sc2ncccn2)nc1 | i | -8 | i | i | i
Cc1c(C(=O)Nc2cccc([N+](=O)[O-])c2)cnn1-c1ccccc1 | i | 7.0* | i | i | i
Cc1c(C)c2ccc(OCC(=O)NC(Cc3ccc(Cl)cc3)C(=O)O)cc2oc1=O (stereo not drawn) | i | -4 | i | i | i
Cn1nnnc1SCC(=O)N1c2ccccc2Sc2ccccc21 | i | -3 | i | i | i
O=C(Cc1cccc2ccccc12)N/N=C/c1ccc(Sc2cccc3cccnc23)o1 | -9.8* | -9 | i | nt | i
